Common to all, as to type: cell-based
One experiment relates to IL-6. Nature of the experiment: IL-6 level by ELISA in conditioned medium of LPS-human macrophages. To be noted: 14b at EC50 (5.3 µmol/mL), 48 h. The procedure, abridged:
(§1)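 IL-6, IL-1β, TNF-α and NF-κB levels were measured in LPS-stimulated human macrophages exposed to test compound. Comparison groups were untreated LPS-macrophages as negative control and dexamethasone-treated macrophages as reference.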

A further experiment concerns IL-1β. Nature of the experiment: IL-1β level by ELISA in conditioned medium of LPS-human macrophages. To be noted: 14b at EC50 (5.3 µmol/mL), 48 h. In short, it runs like this:
as §1

The next experiment has as its system TNF-α. Nature of the experiment: TNF-α level by ELISA in conditioned medium of LPS-human macrophages. To be noted: 14b at EC50 (5.3 µmol/mL), 48 h. The procedure, abridged:
as §1

Another experiment deals with NF-kβ. Nature of the experiment: NF-kβ level by ELISA in LPS-human macrophages. As to conditions: 14b at EC50 (5.3 µmol/mL), 48 h. The procedure, abridged: as §1
A further experiment deals with HO-1 (HMOX1). Nature of the experiment: HO-1. To be noted: LPS-human macrophages, 48 h; 14b at EC50 (5.3 µmol/mL); qPCR. In short, it runs like this:
(§2)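 LPS-stimulated human macrophages (inflammatory model) were exposed to test compound at 5.3 µmol/mL for 48 h. Akt and HMOX1 (HO-1) gene expression was measured alongside untreated LPS-macrophages as negative control and dexamethasone-treated macrophages as reference. Expression is reported as fold change relative to untreated macrophage cells.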

The test system of a further experiment is Akt. Nature of the experiment: Akt gene expression by qPCR in LPS-human macrophages. As to conditions: 48 h, 14b at EC50 (5.3 µmol/mL). The procedure, abridged:
as §2

This is an account of results in publication PMC10413923 (Journal of Enzyme Inhibition and Medicinal Chemistry, 2023).

Each structure is given as a SMILES string.

Consider `COc1ccc(C(C)=NNC(=O)COc2ccc3c(C)cc(=O)oc3c2C)cc1OC` [Compound 14b, 2–(4,8-Dimethyl-2-oxo-2H-chromen-7-yloxy)-N'-(1–(3,4-dimethoxyphenyl)ethylidene)acetohydrazide], for which, in the experiment on IL-6, the “reduction in IL-6 level relative to negative control cells” value was 1.41 fold. In addition, in the experiment with IL-1β, the “reduction in IL-1β level relative to untreated macrophage cells” value is given as 1.65 fold. Also, the “reduction in TNF-α level relative to untreated control cells” value in the experiment on TNF-α stood at 1.19 fold. Further, in the experiment with NF-kβ, the “NF-kβ modulation compared with Dexa (in words)” value is “comparable efficacy to Dexa” and the “reduction in NF-kβ level relative to untreated control cells” value came to 2.31 fold. In addition, in the experiment with HO-1 (HMOX1), the “upregulation of HO-1 gene expression compared to untreated macrophage cells” value turned out to be 6.5 fold.

As for `C[C@@H]1C[C@H]2[C@@H]3CCC4=CC(=O)C=C[C@]4(C)[C@@]3(F)[C@@H](O)C[C@]2(C)[C@@]1(O)C(=O)CO` [Dexa, dexamethasone, reference compound], the “upregulation of HO-1 gene expression compared to untreated macrophage cells” value with HO-1 (HMOX1) is 4.38 fold. Moreover, the “increase in Akt gene expression relative to untreated macrophage cells” value in the experiment with Akt was found to be 3.2 fold.
